From ChEMBL document CHEMBL3091364, “Benzyloxybenzylammonium chlorides: Simple amine salts that display anticonvulsant activity” (Bioorg Med Chem, 2013)
Activity calls are given as the source filed them. The calls are words filed in the database; no cut-off is given here.

How the values were obtained:
[1] = system: Mus musculus; experiment: Anticonvulsant activity in ip dosed albino CF-1 mouse assessed as protection against 6 Hz psychomotor seizure measured at 1 hr; assay type: functional; conditions: albino CF-1, ip
In short: (§1)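 Screened under the NINDS ASP in male albino Carworth Farms No. 1 mice (ip) or male albino Sprague-Dawley rats (ip or po), using MES, 6 Hz (32 mA) and subcutaneous pentylenetetrazol seizure tests. Initial qualitative tests used preset doses (e.g., 30, 50, 100 mg/kg). ED50 values with 95% confidence intervals came from dose–response data collected at the time of peak effect.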

[2] = system: Rattus norvegicus; experiment: Anticonvulsant activity in ip dosed albino Sprague-Dawley rat assessed as protection against maximal electroshock-induced seizures measured at 0.25 to 0.5 hrs; assay type: functional; in short: as §1
[3] = system: Mus musculus; experiment: Anticonvulsant activity in corneally kindled mouse assessed as protection against seizure at 28 mg/kg, ip; assay type: functional, organism-based; parameters: dose 28 mg/kg
In short: (§2)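 Corneally kindled mouse seizure model with ip dosing. Protection was scored in 4 animals, and the average seizure score was recorded.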

[4] = system: Mus musculus; experiment: Anticonvulsant activity in ip dosed albino CF-1 mouse assessed as protection against subcutaneous metrazol-induced seizure measured at 0.5 hrs; assay type: functional; conditions: albino CF-1, 0.5 h; in short: as §1
[5] = species: Rattus norvegicus; experiment: Activity at Na+ channel in rat embryonic cortical neurons assessed as effect on total macroscopic sodium current at 10 uM by whole-cell voltage clamp assay
[6] = species: Rattus norvegicus; experiment: Induction of Na+ channel slow inactivation in rat embryonic cortical neurons at 10 uM by whole-cell voltage clamp assay
[7] = system: Rattus norvegicus; experiment: Anticonvulsant activity in ip dosed albino Sprague-Dawley rat assessed as protection against maximal electroshock-induced seizures measured at 0.5 hrs; assay type: functional; in short: as §1
[8] = species: Rattus norvegicus; experiment: Induction of voltage-dependent Na+ channel activation in rat embryonic cortical neurons at 10 uM by whole-cell voltage clamp assay (reference value: - 39 +/- 7.8 mV)
[9] = Cytotoxicity against rat embryonic cortical neurons assessed as loss of membrane integrity at 20 uM; conditions: cortical neurone
[10] = Toxicity in ip dosed albino Sprague-Dawley rat assessed as behavioral changes measured at 0.5 hrs; assay type: organism-based; conditions: in vivo
In short: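 Male albino Sprague-Dawley rats given compound intraperitoneally or orally (NINDS ASP); neurological impairment judged from behavioral toxicity effects. Preset screening doses (e.g., 30 mg/kg); for adequately active compounds, TD50 (mg/kg, 95% confidence intervals) derived from dose–effect data at time of peak effect.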

[11] = species: Rattus norvegicus; experiment: Inhibition of Na+ channel in rat embryonic cortical neurons assessed as frequency-dependent decrease in current amplitude at 10 uM at -80 mV holding potential by whole-cell voltage clamp assay
[12] = system: Mus musculus; experiment: Anticonvulsant activity in corneally kindled mouse assessed as protection against seizure at 20 mg/kg, ip; assay type: functional, organism-based; parameters: dose 20 mg/kg; in short: as §2
[13] = species: Rattus norvegicus; experiment: Induction of voltage-dependent Na+ channel fast inactivation in rat embryonic cortical neurons at 10 uM by whole-cell voltage clamp assay (reference value: - 51.1 +/- 1.4 mV)
[14] = species: Rattus norvegicus; experiment: Inhibition of Na+ channel in rat embryonic cortical neurons assessed as hyperpolarizing shift of current at 10 uM by whole-cell voltage clamp assay
[15] = system: Rattus norvegicus; experiment: Anticonvulsant activity in po dosed albino Sprague-Dawley rat assessed as protection against maximal electroshock-induced seizures measured at 1 hr; assay type: functional; in short: as §1

Activity [5]	Activity [6]	V1/2 [8] [mV]	inhibition [11]	V1/2 [13] [mV]	Activity [14] [mV]	Compound	ED50 [1] [mg/kg]	ED50 [2] [mg/kg]	Activity [3]	ED50 [4] [mg/kg]	ED50 [7] [mg/kg]	Activity [9]	TD50 at 0.5 h [10] [mg/kg]	Activity [12]	ED50 [15] [mg/kg]
–	–	–	–	–	–	Cl.NCc1ccc(OCc2cccc(OC(F)(F)F)c2)cc1	50	< 30	Active	> 170	–	–	–	–	–
inactive	Active	-35.3	inactive	-66.4	15.3	Cl.NCc1ccc(OCc2ccccc2OC(F)(F)F)cc1	–	–	–	–	18	Toxic	81	Active	30
